These results are taken from ChEMBL document CHEMBL4229389, “Synthesis and biological evaluation of clovamide analogues as potent anti-neuroinflammatory agents in vitro and in vivo” (Eur J Med Chem, 2018).

Series [1] deals with BV-2. The series is described as follows: Anti-neuroinflammatory activity in […] assessed as reduction in LPS-induced NO production at 10 uM preincubated for 4 hrs followed by LPS stimulation for 24 hrs by Griess assay relative to control. The series is classed as functional. The settings on record: for inhibition at 10 µM: Mus musculus. Put shortly: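 Mouse microglial BV-2 cells in DMEM with 10% FBS. Pretreated at 10 µM for 4 h, then LPS 500 ng/mL for 24 h. Nitrite in supernatant measured with Griess reagent at 540 nm. Means ± S.E.M., n=3.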
Background: Nitrite, measured by Griess reagent, commonly stands in for NO production.

The subject of series [2] is BV-2. The series is described as follows: Anti-neuroinflammatory activity in […] assessed as reduction in LPS-induced NO production preincubated for 4 hrs followed by LPS stimulation for 24 hrs by Griess assay. The series is classed as functional, cell-based. The settings on record: Mus musculus. In a few lines:
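BV-2 cells pretreated 4 h over 0.78-100 µM (twofold series), then LPS 500 ng/mL for 24 h. Supernatant mixed 1:1 with Griess reagent, A540, against NaNO2 standard curve. IC50 by curve fitting; mean ± S.E.M. of three experiments.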

Series [3] in a line: Cytotoxicity against […] assessed as reduction in cell viability after 24 hrs by MTT assay. It is filed as cell-based, BV-2. The settings on record: BV2 cells. Put shortly:
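BV-2 cells at 5 × 10^3/well, grown 12 h, then exposed to 1-100 µM for 24 h. MTT at 0.5 mg/mL final for 4 h at 37 ℃. Formazan dissolved in DMSO and read at 490 nm. CC50 as mean ± S.E.M. of three experiments.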
(In general: Formazan colour is commonly taken as a measure of viable cells.)

Series [4] concerns BV-2. The series is described as follows: Anti-neuroinflammatory activity in […] assessed as reduction in LPS-induced COX-2 expression preincubated for 2 hrs followed by LPS stimulation for 24 hrs by Western blot analysis. The series is classed as functional, cell-based. In a few lines: (§1)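 BV-2 cells at 5 × 10^5/well, pretreated at 1, 10 or 20 µM, then LPS 500 ng/mL. Lysed in RIPA with protease/phosphatase inhibitors. 30 µg protein blotted with primary antibodies 1:1000 and HRP secondary 1:5000, ECL detection. β-actin as loading control. Expressed as fold of control; at least three independent experiments, each in duplicate.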
A general note: A western blot detects proteins with antibodies after separation by electrophoresis.

The subject of series [5] is BV-2. Kind of series: Anti-neuroinflammatory activity in […] assessed as reduction in LPS-induced IL-1beta expression preincubated for 2 hrs followed by LPS stimulation for 24 hrs by Western blot analysis. It is filed as functional, cell-based. In a few lines:
as §1

In series [6] the test system is BV-2. Kind of series: Anti-neuroinflammatory activity in […] assessed as reduction in LPS-induced TNF-alpha expression preincubated for 2 hrs followed by LPS stimulation for 24 hrs by Western blot analysis. The series is classed as functional, cell-based. In a few lines: as §1
Series [7] deals with BV-2. The series is described as follows: Anti-neuroinflammatory activity in […] assessed as reduction in LPS-induced iNOS expression preincubated for 2 hrs followed by LPS stimulation for 24 hrs by Western blot analysis. The series is classed as functional, cell-based. In a few lines:
as §1

The subject of series [8] is Mus musculus. The series is described as follows: Anti-neuroinflammatory activity in MPTP-induced C57BL/6 mouse assessed as alleviation of functional behaviour impairment at 10 mg/kg, po pre-treated daily for 7 days followed by 4 times MPTP addition at 2 hrs intervals and measured after 4 to 72 hrs post MPTP injection by rota rod test. The series is classed as organism-based. Put shortly: (§2)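 Male C57BL/6 mice, 7-8 weeks, 20-22 g, 8 per group. Pretrained 3 days on rota-rod, up to 25 rpm, to stay on 180 s. Dosed i.g. at 10 or 20 mg/kg daily for 7 days in 0.5% methylcellulose with 1% Tween 80, vehicle for controls. Then 4 i.p. MPTP injections (20 mg/kg) at 2-h intervals. Tested at 4, 24, 48 and 72 h; mean of three runs.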

In series [9] the test system is Mus musculus. The series is described as follows: Anti-neuroinflammatory activity in MPTP-induced C57BL/6 mouse assessed as alleviation of functional behaviour impairment at 20 mg/kg, po pre-treated daily for 7 days followed by 4 times MPTP addition at 2 hrs intervals and measured after 4 to 72 hrs post MPTP injection by rota rod test. It is filed as organism-based. Put shortly: as §2

The subject of series [10] is Mus musculus. Kind of series: Anti-neuroinflammatory activity in MPTP-induced C57BL/6 mouse assessed as increase in tyrosine hydroxylase positive cells in substantia nigra at 10 to 20 mg/kg, po pre-treated daily for 7 days followed by 4 times MPTP addition at 2 hrs intervals and measured after 4 to 72 hrs post MPTP injection by DAB staining based immunohistochemistry method. The series is classed as functional, organism-based.

Series [11] deals with Mus musculus. The series is described as follows: Anti-neuroinflammatory activity in MPTP-induced C57BL/6 mouse assessed as increase in tyrosine hydroxylase positive cells in striatum at 10 to 20 mg/kg, po pre-treated daily for 7 days followed by 4 times MPTP addition at 2 hrs intervals and measured after 4 to 72 hrs post MPTP injection by DAB staining based immunohistochemistry method. It is filed as functional, organism-based.

The subject of series [12] is Mus musculus. The series is described as follows: Anti-neuroinflammatory activity in MPTP-induced C57BL/6 mouse assessed as reduction in astroglial activation by measuring increase in glial fibrillary acidic protein expression in substantia nigra at 10 to 20 mg/kg, po pre-treated daily for 7 days followed by 4 times MPTP addition at 2 hrs intervals and measured after 4 to 72 hrs post MPTP injection by DAB staining based immunohistochemistry method. The series is classed as functional, organism-based.

Series [13] concerns Mus musculus. The series is described as follows: Anti-neuroinflammatory activity in MPTP-induced C57BL/6 mouse assessed as reduction in astroglial activation by measuring increase in glial fibrillary acidic protein expression in striatum at 10 to 20 mg/kg, po pre-treated daily for 7 days followed by 4 times MPTP addition at 2 hrs intervals and measured after 4 to 72 hrs post MPTP injection by DAB staining based immunohistochemistry method. The series is classed as functional, organism-based.

The target in series [14] is Nitric oxide synthase, inducible (Mus musculus) (UniProt P29477). The series is described as follows: Inhibition of LPS-induced iNOS in mouse BV2 cells after 4 hrs by DAF-FMDA dye-based fluorescence assay.
Series [15] concerns the target Transcription factor p65 (Mus musculus) (UniProt Q04207). The series is described as follows: Inhibition of LPS-induced nuclear translocation of NF-kappaB-p65 in mouse BV2 cells at 1 to 20 uM preincubated for 2 hrs followed by LPS stimulation for 2 hrs by Western blot analysis.

Calls of active or inactive are those of the source. The calls are words filed in the database; no cut-off is given here. Bounds are passed on as bounds.

Nitric oxide synthase, inducible (Mus musculus), sequence (P29477 whole entry, looked up): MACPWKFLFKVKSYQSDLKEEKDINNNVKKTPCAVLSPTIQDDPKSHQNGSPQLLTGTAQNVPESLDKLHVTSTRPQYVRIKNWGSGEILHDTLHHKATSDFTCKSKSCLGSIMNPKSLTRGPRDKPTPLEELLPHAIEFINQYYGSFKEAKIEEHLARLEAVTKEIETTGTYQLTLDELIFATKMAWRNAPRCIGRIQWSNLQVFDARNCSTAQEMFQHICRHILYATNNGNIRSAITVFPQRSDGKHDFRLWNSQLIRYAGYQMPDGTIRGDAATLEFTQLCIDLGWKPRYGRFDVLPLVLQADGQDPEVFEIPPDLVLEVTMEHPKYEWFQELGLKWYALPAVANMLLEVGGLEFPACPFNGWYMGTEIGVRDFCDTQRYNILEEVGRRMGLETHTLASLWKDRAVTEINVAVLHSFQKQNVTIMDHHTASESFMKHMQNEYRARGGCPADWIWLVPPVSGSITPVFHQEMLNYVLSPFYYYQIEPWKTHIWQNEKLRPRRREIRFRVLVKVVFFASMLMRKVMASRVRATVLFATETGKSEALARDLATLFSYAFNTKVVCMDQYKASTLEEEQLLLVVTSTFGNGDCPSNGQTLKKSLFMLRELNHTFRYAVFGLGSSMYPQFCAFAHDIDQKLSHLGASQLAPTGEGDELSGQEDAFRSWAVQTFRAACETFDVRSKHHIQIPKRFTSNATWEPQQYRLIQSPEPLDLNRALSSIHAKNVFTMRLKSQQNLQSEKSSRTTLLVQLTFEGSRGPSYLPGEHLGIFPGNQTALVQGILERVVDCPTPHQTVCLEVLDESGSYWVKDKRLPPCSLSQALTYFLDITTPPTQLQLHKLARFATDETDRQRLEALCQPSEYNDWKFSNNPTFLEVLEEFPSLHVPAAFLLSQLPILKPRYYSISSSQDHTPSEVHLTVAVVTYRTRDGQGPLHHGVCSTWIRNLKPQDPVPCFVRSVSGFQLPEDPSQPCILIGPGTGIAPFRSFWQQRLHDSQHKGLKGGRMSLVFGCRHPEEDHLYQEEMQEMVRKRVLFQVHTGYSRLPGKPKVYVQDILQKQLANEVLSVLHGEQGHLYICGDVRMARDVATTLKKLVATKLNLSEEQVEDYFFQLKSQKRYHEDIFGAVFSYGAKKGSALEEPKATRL
Transcription factor p65 (Mus musculus), sequence (Q04207 whole entry, looked up): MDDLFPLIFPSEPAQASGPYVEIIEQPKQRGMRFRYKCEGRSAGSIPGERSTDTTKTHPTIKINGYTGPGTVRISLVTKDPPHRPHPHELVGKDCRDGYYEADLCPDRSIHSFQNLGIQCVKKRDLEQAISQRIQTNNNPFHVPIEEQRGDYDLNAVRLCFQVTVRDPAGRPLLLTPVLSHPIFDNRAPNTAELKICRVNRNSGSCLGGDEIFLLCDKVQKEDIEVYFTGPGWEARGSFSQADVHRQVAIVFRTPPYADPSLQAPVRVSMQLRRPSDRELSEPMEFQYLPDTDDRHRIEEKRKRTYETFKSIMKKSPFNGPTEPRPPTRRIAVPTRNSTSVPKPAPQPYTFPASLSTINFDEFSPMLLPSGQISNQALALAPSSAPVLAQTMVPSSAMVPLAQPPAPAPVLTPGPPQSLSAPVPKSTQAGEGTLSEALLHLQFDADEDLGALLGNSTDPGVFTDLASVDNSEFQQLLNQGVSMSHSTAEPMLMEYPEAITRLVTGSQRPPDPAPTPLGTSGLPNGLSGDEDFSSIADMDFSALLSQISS

On to `COc1cc(/C=C/C(=O)N[C@@H](CCC(=O)O)C(=O)O)ccc1O`, for which, in the series with BV-2 [1], the inhibition (commonly the percentage by which the read-out fell short of the control) was “Active”.
On the same count and under the same terms, then `COC(=O)CC[C@H](NC(=O)/C=C/c1cccc(O)c1)C(=O)OC`, with “Active”.
With `COc1cc(/C=C/C(=O)N[C@@H](Cc2ccc(O)cc2)C(=O)O)ccc1O`, in the series with BV-2 [1], the inhibition at 10 µM was more than 50%. In addition, the concentration for half-maximal inhibition (IC50) – broadly, the concentration that gives 50% inhibition – in the series with BV-2 [2] turned out to be 2.67 µM; in series [14] it was 1.01 µM. Further, the CC50 (usually the concentration that lowers cell viability or growth by half) at 24 h in series [3] is more than 100 µM. Further, the Activity result in the series on BV-2 [4], with BV-2 [5], in the series with BV-2 [6] and in the series on BV-2 [7] was “Dose-dependent effect” each time. The result in the series with Mus musculus [8], in the series on Mus musculus [9], in the series on Mus musculus [10], with Mus musculus [11], in the series on Mus musculus [12] and in the series on Mus musculus [13] was Active. Moreover, the inhibition result in [15] is “Active”.
Regarding `COc1cc(/C=C/C(=O)N[C@@H](Cc2ccccc2)C(=O)O)ccc1O`, the inhibition at 10 µM in the series on BV-2 [1] was more than 50%. For the same molecule, the IC50 was determined as 4.41 µM in the series with BV-2 [2] and 2.98 µM in series [14]. Also, in series [3], the CC50 at 24 h is more than 100 µM.
Take `COC(=O)C[C@H](NC(=O)/C=C/c1cccc(O)c1)C(=O)OC`: the inhibition result in the series with BV-2 [1] is “Active”.
Same read-out and setting: then `O=C(O)C[C@H](NC(=O)/C=C/c1cccc(O)c1)C(=O)O`, with “Active”.
Same read-out and setting: under `COC(=O)[C@H](Cc1ccccc1)NC(=O)/C=C/c1ccccc1` stands “Active”; under `COC(=O)[C@H](Cc1ccccc1)NC(=O)/C=C/c1ccc(O)cc1`, “Active”; under `COC(=O)CC[C@H](NC(=O)/C=C/c1ccccc1)C(=O)OC`, “Active”.
Still for that read-out and setting: then `COC(=O)CC[C@H](NC(=O)/C=C/c1ccc(O)c(OC)c1)C(=O)OC`, with “Active”; and `COC(=O)[C@H](Cc1ccccc1)NC(=O)/C=C/c1cccc(O)c1`, with “Active”.
For `O=C(/C=C/c1ccc(O)cc1)N[C@@H](Cc1ccc(O)cc1)C(=O)O`, the inhibition at 10 µM with BV-2 [1] was more than 50%. Also, the IC50 in the series on BV-2 [2] was 3.4 µM; in series [14], 2.1 µM. In addition, in [3], the CC50 at 24 h is more than 100 µM.
As to `COC(=O)[C@H](Cc1ccc(O)cc1)NC(=O)/C=C/c1ccc(O)cc1`, the inhibition result in the series on BV-2 [1] is “Active”.
Same read-out and setting: under `COC(=O)C[C@H](NC(=O)/C=C/c1ccc(O)cc1)C(=O)OC` stands “Active”.
For the molecule `O=C(/C=C/c1cccc(O)c1)N[C@@H](Cc1ccccc1)C(=O)O`, in the series with BV-2 [1], the inhibition at 10 µM is more than 50%. The half-inhibitory concentration (IC50) in the series with BV-2 [2] came to 15.3 µM; in series [14] it was 29.2 µM. Besides, the CC50 at 24 h in series [3] was more than 100 µM.
For the molecule `COC(=O)[C@H](Cc1ccc(O)cc1)NC(=O)/C=C/c1ccc(O)c(OC)c1`, the inhibition entry in the series with BV-2 [1] was “Active”.
Still for that read-out and setting: then `O=C(/C=C/c1ccccc1)N[C@@H](Cc1ccc(O)cc1)C(=O)O`, with “Active”; and `O=C(O)CC[C@H](NC(=O)/C=C/c1ccccc1)C(=O)O`, with “Active”; and `COC(=O)[C@H](Cc1ccc(O)cc1)NC(=O)/C=C/c1ccccc1`, with “Active”.
On to `O=C(/C=C/c1ccccc1)N[C@@H](Cc1ccccc1)C(=O)O`, for which the inhibition at 10 µM in the series with BV-2 [1] was more than 50%. Moreover, the IC50 with BV-2 [2] came to 26.4 µM; in [14], 18.9 µM. In addition, the CC50 at 24 h in series [3] is more than 100 µM.
For the molecule `O=C(O)CC[C@H](NC(=O)/C=C/c1cccc(O)c1)C(=O)O`, the inhibition entry in the series on BV-2 [1] was “Active”.
The same measure, in the same setting: then `O=C(O)C[C@H](NC(=O)/C=C/c1ccc(O)cc1)C(=O)O`, with “Active”.
Still for that read-out and setting: then `COC(=O)[C@H](Cc1ccc(O)cc1)NC(=O)/C=C/c1cccc(O)c1`, with “Active”.
On to `O=C(/C=C/c1ccc(O)cc1)N[C@@H](Cc1ccccc1)C(=O)O`, for which the inhibition at 10 µM in the series with BV-2 [1] was more than 50%. Also, the IC50 was found to be 10.4 µM in the series on BV-2 [2] and 8.45 µM in [14]. The CC50 at 24 h in series [3] was more than 100 µM.
With `COC(=O)[C@H](Cc1ccccc1)NC(=O)/C=C/c1ccc(O)c(OC)c1`, in the series on BV-2 [1], the inhibition entry is “Active”.
Still for that read-out and setting: under `O=C(/C=C/c1cccc(O)c1)N[C@@H](Cc1ccc(O)cc1)C(=O)O` stands “Active”.
